Assay results reported in paper PMC5508980 (Molecular nutrition & food research, 2017).

Assays:
Assay type in all cases: biochemical
recombinant HDAC8 = biological target: T1, recombinant HDAC8 (Homo sapiens, UniProt Q9BY41); test: Recombinant HDAC activity assay; details: 2 h, read-out: % HDAC activity, Class I HDACs, 8
T1 sequence (Q9BY41 1-377): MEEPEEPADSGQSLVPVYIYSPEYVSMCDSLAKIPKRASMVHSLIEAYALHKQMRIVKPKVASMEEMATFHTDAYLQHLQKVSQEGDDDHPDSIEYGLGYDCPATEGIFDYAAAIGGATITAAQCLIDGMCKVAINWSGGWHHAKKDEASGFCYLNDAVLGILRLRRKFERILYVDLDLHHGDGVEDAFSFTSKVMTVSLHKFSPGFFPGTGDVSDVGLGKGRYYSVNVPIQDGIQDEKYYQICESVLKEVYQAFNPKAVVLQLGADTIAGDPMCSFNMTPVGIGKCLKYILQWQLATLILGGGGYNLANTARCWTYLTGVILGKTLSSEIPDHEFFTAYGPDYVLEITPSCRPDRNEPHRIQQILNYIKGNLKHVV

recombinant HDAC4 = recombinant HDAC4 (Homo sapiens, UniProt P56524); test: Recombinant HDAC activity assay; details: 2 h, read-out: % HDAC activity, Class IIa HDACs, 4
Chain of recombinant HDAC4 (P56524 whole entry): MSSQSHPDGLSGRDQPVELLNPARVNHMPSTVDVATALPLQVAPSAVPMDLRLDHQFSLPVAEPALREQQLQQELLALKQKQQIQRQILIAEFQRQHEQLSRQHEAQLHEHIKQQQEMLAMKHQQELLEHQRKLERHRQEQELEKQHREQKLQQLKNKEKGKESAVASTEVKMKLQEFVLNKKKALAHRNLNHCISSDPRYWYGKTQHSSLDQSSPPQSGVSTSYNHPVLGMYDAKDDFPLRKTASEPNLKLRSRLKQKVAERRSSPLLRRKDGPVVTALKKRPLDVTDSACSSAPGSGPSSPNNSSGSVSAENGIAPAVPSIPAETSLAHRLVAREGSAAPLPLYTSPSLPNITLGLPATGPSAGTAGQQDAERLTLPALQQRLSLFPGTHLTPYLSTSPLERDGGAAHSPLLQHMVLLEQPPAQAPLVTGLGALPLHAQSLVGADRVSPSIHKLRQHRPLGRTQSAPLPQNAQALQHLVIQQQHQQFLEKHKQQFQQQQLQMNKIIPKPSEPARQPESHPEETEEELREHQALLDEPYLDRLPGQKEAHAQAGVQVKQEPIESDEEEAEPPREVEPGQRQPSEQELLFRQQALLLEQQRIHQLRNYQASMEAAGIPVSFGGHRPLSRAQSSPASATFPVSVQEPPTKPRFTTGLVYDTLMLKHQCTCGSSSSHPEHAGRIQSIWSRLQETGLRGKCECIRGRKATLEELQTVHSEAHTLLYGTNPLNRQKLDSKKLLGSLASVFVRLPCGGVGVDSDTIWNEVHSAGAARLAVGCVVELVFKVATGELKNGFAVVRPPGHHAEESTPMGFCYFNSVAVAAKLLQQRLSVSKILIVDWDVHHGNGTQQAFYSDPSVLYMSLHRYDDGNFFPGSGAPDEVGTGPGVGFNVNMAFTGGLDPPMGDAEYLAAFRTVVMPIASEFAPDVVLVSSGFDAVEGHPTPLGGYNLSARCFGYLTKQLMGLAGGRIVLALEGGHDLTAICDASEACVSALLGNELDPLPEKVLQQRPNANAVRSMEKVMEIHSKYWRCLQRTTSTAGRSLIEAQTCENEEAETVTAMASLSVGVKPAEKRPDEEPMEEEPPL

recombinant HDAC10 = biological target: T2, recombinant HDAC10 (Homo sapiens, UniProt Q969S8); test: Recombinant HDAC activity assay; details: 2 h, read-out: % HDAC activity, Class IIb HDACs, 10
T2 sequence (Q969S8 1-669): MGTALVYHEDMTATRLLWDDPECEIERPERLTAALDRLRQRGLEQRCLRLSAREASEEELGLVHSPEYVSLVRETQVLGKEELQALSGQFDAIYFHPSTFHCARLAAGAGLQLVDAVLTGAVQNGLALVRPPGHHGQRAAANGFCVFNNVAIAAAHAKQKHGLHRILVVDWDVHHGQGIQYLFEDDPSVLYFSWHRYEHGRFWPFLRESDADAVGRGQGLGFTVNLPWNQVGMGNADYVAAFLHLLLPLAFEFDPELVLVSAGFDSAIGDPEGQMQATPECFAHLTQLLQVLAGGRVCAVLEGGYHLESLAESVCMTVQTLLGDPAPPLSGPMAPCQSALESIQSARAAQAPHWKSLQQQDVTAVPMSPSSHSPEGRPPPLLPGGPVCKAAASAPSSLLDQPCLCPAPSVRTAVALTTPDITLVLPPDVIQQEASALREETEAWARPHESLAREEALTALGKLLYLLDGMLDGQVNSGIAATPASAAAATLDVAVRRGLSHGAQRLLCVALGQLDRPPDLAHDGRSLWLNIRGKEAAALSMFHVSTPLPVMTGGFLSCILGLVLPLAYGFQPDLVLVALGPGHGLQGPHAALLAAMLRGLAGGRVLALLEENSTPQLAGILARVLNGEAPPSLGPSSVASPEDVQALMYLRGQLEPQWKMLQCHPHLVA

[1] = test system: HDAC activity in bovine cardiac tissue; test: Natural product library screen with class-selective HDAC substrates; details: 2 hours treatment
Outline: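 The screen covered 131 natural compounds against bovine cardiac tissue lysate at 30 µg protein/well in PBS (pH 7.4 lysis buffer with Triton X-100 and NaCl). Test compound for 2 h, then separate class I, IIa or IIb fluorogenic acyl-lysine-AMC substrates for 2 h at 37 °C. Developer (Triton X-100, 3 µM TSA, 0.75 mg/ml trypsin) for 20 min; fluorescence read at 360/460 nm.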

## Cc1cc(O)c2c(c1)C(=O)c1cc(O)cc(O)c1C2=O [Emodin]
Recombinant HDAC8
  remaining activity at 50 µM: 32.3%
Recombinant HDAC4
  remaining activity at 50 µM: 92.8%
Recombinant HDAC10
  remaining activity at 50 µM: 35.8%
[1]
  catalytic HDAC activity across class I, IIa and IIb substrates, effect in words: dose-dependent pan-HDAC inhibition
